Thrombin inh: human alpha-thrombin inhibitors, primary screen, counter-screen for coagulation protease inhibitor project, biochemical, 1536-well, fluorogenic AMC substrate; Prothrombin (Homo sapiens), P00734; Boc-VPR-AMC fluorogenic substrate cleavage; inhibition, % at 5 µM; 220,000 compounds, 0.26% hits;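 active means inhibition at or above 40%; inactive means inhibition below 40%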;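 further: 0% = enzyme with no compound and 100% = wells without enzyme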
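signal = AMC fluorescence, 355/460 nm | material = human alpha-thrombin enzyme | control set = enzyme without compound as high, wells lacking enzyme as low | times = reaction at room temperature | read-out basis = percent inhibition scaled between no-compound controls and no-enzyme blanks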
FXIIa inh: human FXIIa protease inhibitors, primary screen, biochemical, 1536-well; inhibition, % at 5 µM; 220,000 compounds, 0.3% hits; purified FXIIa, Boc-QGR-AMC fluorogenic substrate, 2 h; AID 800, 2007; in the data active means inhibition above about 40%;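 further: 0% = enzyme with no compound and 100% = blank without enzyme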
Target sequence (P00748 20-372 limits assumed): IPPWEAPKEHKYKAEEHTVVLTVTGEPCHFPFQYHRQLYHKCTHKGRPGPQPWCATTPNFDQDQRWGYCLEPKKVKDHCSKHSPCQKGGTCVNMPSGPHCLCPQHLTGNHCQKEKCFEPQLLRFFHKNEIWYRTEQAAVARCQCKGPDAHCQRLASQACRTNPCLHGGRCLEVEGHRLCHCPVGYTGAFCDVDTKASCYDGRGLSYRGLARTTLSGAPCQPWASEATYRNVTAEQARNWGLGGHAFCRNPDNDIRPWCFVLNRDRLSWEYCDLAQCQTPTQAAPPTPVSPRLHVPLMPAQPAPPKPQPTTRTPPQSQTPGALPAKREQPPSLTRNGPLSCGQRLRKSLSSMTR
Target sequence (P00748 373-615 limits assumed): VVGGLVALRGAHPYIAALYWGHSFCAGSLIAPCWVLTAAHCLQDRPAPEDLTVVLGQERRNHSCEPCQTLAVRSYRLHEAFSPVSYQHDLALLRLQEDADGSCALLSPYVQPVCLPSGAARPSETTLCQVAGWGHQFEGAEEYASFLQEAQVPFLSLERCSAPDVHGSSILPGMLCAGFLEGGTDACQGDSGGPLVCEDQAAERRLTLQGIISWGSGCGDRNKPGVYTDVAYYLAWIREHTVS
Redox H2O2 prof: compounds producing H2O2 with reducing agent – biochemical, NIH compound library profiling, artefact control for MLSCN library redox annotation, primary screen | DTT-dependent redox cycling H2O2, phenol red/HRP absorbance; 100% = 100 µM peroxide control, 0% = buffer | activation, % at 10 µM | 200,000 compounds, 0.03% hits | AID 878, 2007;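 active means activation of at least 50% relative to the plate's high and low controls in the primary single-dose screen; inactive means activation below 50%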;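 further: compound incubated with DTT at 0.8 mM final as the reducing agent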
FXIa inh: human FXIa protease inhibitors, primary screen, biochemical, 1536-well; Coagulation factor XI (Homo sapiens), P03951; purified FXIa, Boc-Glu-Ala-Arg-AMC fluorogenic substrate; inhibition, % at 5 µM; 220,000 compounds, 0.14% hits;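 active means inhibition of at least 40%; inactive means inhibition below 40%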;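 further: fluorescence of freed AMC excited at 355 nm; 0% = enzyme without compound and 100% = no enzyme blank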
KLK5 inh: human KLK5 protease inhibitors, primary screen, biochemical, 1536-well; recombinant hK5, fluorogenic AMC substrate cleavage; inhibition, % at 5 µM; 210,000 compounds, 0.59% hits; AID 873, 2007;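 active means inhibition of 40% or more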;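 further: 0% = enzyme controls without compound and 100% = no-enzyme blanks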
S1P3 antag: S1P3 receptor antagonists, primary screen, cell-based; 170,000 compounds, 0.27% hits; inhibition, % at 4.98 µM; AID 485, 2006; CHO S1P3 NFAT-BLA reporter, FRET fluorescence, antagonist mode; Sphingosine 1-phosphate receptor 3 (Homo sapiens), Q99500;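 active means inhibition above the plate cutoff, the mean inhibition of test wells on that plate plus 3 SD, cut at about 28% in these data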;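 further: cells challenged with S1P at its EC80 of 0.8 µM; blue over green emission ratio from cleaved BLA substrate after 4 h stimulation; 0% = S1P-stimulated wells and 100% = unstimulated DMSO-only wells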
An asterisk follows results filed as active; · = no result given. Compounds with a hit are over-represented: about 1.2% of the library has one in this group of screens.

SMILES	Thrombin inh	FXIIa inh	Redox H2O2 prof	FXIa inh	KLK5 inh	S1P3 antag
CCCn1c2c(c(O)c(C(=O)Nc3nccs3)c1=O)CCCC2	101*	15	-1	-4	33	-5
COc1cc([N+](=O)[O-])ccc1NC(=O)CSc1nc2ccccc2n1-c1ccccc1	-7	10	1	2	-13	-2
CC(/C=N/n1c(-c2ccncc2)n[nH]c1=S)=C\c1ccco1	-5	5	·	2	1	-1
COc1ccc(Nc2ncnc3c2cnn3-c2ccccc2)cc1OC	-7	7	0	6	-10	23
O=C1CN(Cc2ccccc2)C(=NCc2ccco2)S1	13	44*	4	6	33	-10
CC(C)CN=c1cc(-c2ccccc2)oc2ccc(Cl)cc12	16	20	2	2	-1	·
COc1ccc(CNc2nc(-c3ccccc3)nn2C(=O)c2cccs2)cc1	-8	4	0	-2	-3	·
COc1ccc(COCC(O)CN2CCc3ccccc3C2)cc1OC (stereo not drawn)	2	11	0	1	-4	-8
CCCCNC(=O)Cc1coc2ccc3ccccc3c12	8	20	4	1	58*	·
O=C1c2cccc3cccc(c23)C(=O)N1CCCc1n[nH]c(=S)n1-c1ccccc1	2	4	0	-4	-7	2
Cc1ccc(NC(=O)C2(c3cccs3)CCOCC2)cc1C	-1	10	0	10	-16	8
COc1cc(C(=O)OCC(C)=O)ccc1OCc1c(C)noc1C	·	38	0	42*	42*	-10
O=[N+]([O-])c1cc(Cl)ccc1-c1nc(-c2ccccc2)no1	34	40	0	12	75*	4
CC(C)(CO)N=Cc1c(O)[nH]c2ccccc12	1	17	0	4	48*	·
CC(C)C1Cc2c(C#N)c(N)n(C)c(=S)c2CO1 (stereo not drawn)	18	17	0	6	53*	·
CC(C(=O)O)n1cc(Cl)cn1 (stereo not drawn)	15	27	0	25	51*	-13
CCn1c(SCC(=O)c2ccc(Cl)cc2)nnc1C(C)C	4	-3	2	-16	-16	-18
O=C(COC(=O)c1cc(=O)c2ccccc2o1)NC1CCCCC1	12	27	-2	42*	19	-11
Cc1noc(/C=C/c2cccs2)c1S(=O)(=O)N1CCC(C(=O)NCCCN2CCC(C)CC2)CC1	-8	7	10	-2	·	0
CCn1nc(C)c(NC(=O)/C=C/c2cnn(C)c2C)c1C	4	23	-6	18	-10	·
CC(C)(C)NC(=O)C1N(c2cccnc2)C(=O)C2C(C(=O)Nc3ccccc3F)C3(C)C=CC21O3 (stereo not drawn)	0	20	1	1	-4	2
COc1ccc(NC(=O)/C=C/c2c(Cl)nc3ccccn23)cc1	5	14	1	5	-1	-6
CC1CCCCC1NC(=O)COC(=O)c1cc(=O)c2ccccc2o1 (stereo not drawn)	-5	7	0	2	-1	-3
CC1(C)CC2CC(C)(CN2CC(=O)C(C#N)c2ccccc2)C1 (stereo not drawn)	3	-4	2	-9	115*	-3
Cc1cccc(OCC(=O)N/N=C/c2ccccc2C(=O)O)c1	34	26	0	43*	42*	3
SMILES	Thrombin inh	FXIIa inh	Redox H2O2 prof	FXIa inh	KLK5 inh	S1P3 antag
Cc1ccc(C2CC(=O)C=C(NCc3ccccc3)C2)cc1 (stereo not drawn)	-12	5	·	2	3	-4
Cc1ccccc1C(=O)NNC(=O)c1ccoc1C	16	0	-5	2	63*	·
Cc1cccc(N2C(=O)CSC23CCCCC3)c1	-4	10	-1	-2	-1	-2
C=CCNC(=O)CN(c1ccc(F)cc1)S(=O)(=O)c1ccc(OC)cc1	-2	54*	0	12	4	16
O=C(O)CCCC(=O)N1N=C(c2ccccc2)CC1c1cccs1 (stereo not drawn)	7	25	·	49*	24	10
CCOCCn1c(CN2CCOCC2)nc2c1c(=O)[nH]c(=O)n2C	-6	2	-1	-7	41*	8
COc1ccc(NC(=O)c2oc3ccc(S(=O)(=O)N4CCC5(CC4)OCCO5)cc3c2C)cc1	8	15	0	11	100*	-7
Cc1ccc(C)c2nc3sc(C(=O)O)cc3cc12	1	4	-1	-2	-4	-5
CCOc1ccc2nc(NC(=O)Nc3ccccc3)sc2c1	2	27	0	25	2	·
Cc1nc(SCC(=O)NC2CCCCC2)[nH]c(=O)c1C	-1	7	·	-1	0	-18
O=C(c1ccc(N2CCCCC2)c([N+](=O)[O-])c1)N(c1ccccn1)c1ccccn1	43*	9	-1	1	3	-1
Cn1c(N)c(C#N)c2c(c1=S)COC(C)(C)C2	-11	12	1	0	-12	·
O=C1c2cccc3cccc(c23)C(=O)N1c1ccncc1	7	18	1	9	-7	·
Cc1ccc(CNC(=O)CN(C)S(=O)(=O)c2cccs2)cc1	3	5	-1	-2	-3	-10
Oc1ccc(/C=N/N(Cc2ccccc2)c2ccccc2)c(O)c1O	28	27	-1	29	128*	-17
Cc1occc1C(=O)Nc1cc(C(F)(F)F)ccc1Cl	50*	27	2	15	27	22
C=C(C)COc1ccc(-c2ncncc2Oc2ccc(OC)cc2)c(O)c1	10	20	0	11	43*	2
CCCCn1c(NCc2cccs2)nc2ccccc21	-3	-1	-1	1	-6	3
O=C(CSc1nnnn1Cc1ccccc1)Nc1ccccc1	1	10	·	-2	1	-3
COc1ccc(S(=O)(=O)n2nc(OC(=O)c3cccs3)cc2N)cc1	18	19	-9	38	78*	-4
Oc1cccc(/C=N/N(Cc2ccccc2)c2ccccc2)c1	-8	·	1	-3	-5	-6

Screening data from PubChem BioAssay.
